According to ChEMBL document CHEMBL1132587, “Synthesis and serotonergic activity of 3-[2-(pyrrolidin-1-yl)ethyl]indoles: potent agonists for the h5-HT1D receptor with high selectivity over the h5-HT1B receptor” (J Med Chem, 1999):
Several values for one entry are separate records, joined by “and”; a condition that tells them apart may be missing. Identical values can stand only once.

Tests used:
[1] = biological target: T1, 5-hydroxytryptamine receptor 1B (Homo sapiens, UniProt P28222); assay: Displacement of [3H]5-HT binding from the cloned human 5-hydroxytryptamine 1B receptor stably expressed in CHO cells; format: cell-based
[2] = biological target: T2, 5-hydroxytryptamine receptor 1D (Homo sapiens, UniProt P28221); assay: Displacement of [3H]5-HT binding from the cloned human 5-hydroxytryptamine 1D receptor stably expressed in CHO cells; format: cell-based
[3] = biological target: T2, 5-hydroxytryptamine receptor 1D; assay: Stimulation of [35S]GTP-gamma-S, binding in CHO cells expressing the 5-hydroxytryptamine 1D receptor; format: functional, cell-based
Rattus norvegicus [4] = assay: Hepatic portal vein plasma concentration after oral administration; format: functional, organism-based
In short: (§1)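 Fasted (≥12 h) rats, ~300 g, given 3 mg/kg orally in aqueous formulation (5 mL/kg); four rats per time point, isoflurane anaesthesia, hepatic portal vein blood at 0.5 or 2 h; plasma extracted (liquid-liquid or solid-phase) and analysed by reversed-phase HPLC with UV or fluorescence detection.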

[5] = biological target: T3, 5-hydroxytryptamine receptor 1A (Homo sapiens, UniProt P08908); assay: Affinity of compound towards 5-hydroxytryptamine 1A receptor was evaluated using radioligand binding technique
T3 sequence (P08908 whole entry): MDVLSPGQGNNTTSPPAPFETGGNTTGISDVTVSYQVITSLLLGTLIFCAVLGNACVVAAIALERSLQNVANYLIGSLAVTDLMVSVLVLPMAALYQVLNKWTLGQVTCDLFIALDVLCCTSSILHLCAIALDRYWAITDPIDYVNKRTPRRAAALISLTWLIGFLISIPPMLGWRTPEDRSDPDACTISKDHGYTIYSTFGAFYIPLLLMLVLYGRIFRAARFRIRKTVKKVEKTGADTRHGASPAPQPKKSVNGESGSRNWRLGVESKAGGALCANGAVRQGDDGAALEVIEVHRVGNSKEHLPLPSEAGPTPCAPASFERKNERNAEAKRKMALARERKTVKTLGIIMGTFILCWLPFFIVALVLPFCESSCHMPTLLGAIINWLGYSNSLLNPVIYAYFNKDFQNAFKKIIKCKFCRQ

[6] = biological target: T1, 5-hydroxytryptamine receptor 1B; assay: Affinity of compound towards 5-hydroxytryptamine 1B receptor was evaluated using radioligand binding technique
[7] = biological target: T2, 5-hydroxytryptamine receptor 1D; assay: Affinity of compound towards 5-hydroxytryptamine 1D receptor was evaluated using radioligand binding technique
Rattus norvegicus [8] = assay: Hepatic portal vein plasma concentration after administration; format: functional, organism-based; in short: as §1
[9] = biological target: 5-hydroxytryptamine receptor 2A (Rattus norvegicus) (UniProt P14842); assay: Affinity of compound towards rat 5-hydroxytryptamine 2A receptor was evaluated using radioligand binding technique
Chain of 5-hydroxytryptamine receptor 2A (Rattus norvegicus) (P14842 whole entry, looked up): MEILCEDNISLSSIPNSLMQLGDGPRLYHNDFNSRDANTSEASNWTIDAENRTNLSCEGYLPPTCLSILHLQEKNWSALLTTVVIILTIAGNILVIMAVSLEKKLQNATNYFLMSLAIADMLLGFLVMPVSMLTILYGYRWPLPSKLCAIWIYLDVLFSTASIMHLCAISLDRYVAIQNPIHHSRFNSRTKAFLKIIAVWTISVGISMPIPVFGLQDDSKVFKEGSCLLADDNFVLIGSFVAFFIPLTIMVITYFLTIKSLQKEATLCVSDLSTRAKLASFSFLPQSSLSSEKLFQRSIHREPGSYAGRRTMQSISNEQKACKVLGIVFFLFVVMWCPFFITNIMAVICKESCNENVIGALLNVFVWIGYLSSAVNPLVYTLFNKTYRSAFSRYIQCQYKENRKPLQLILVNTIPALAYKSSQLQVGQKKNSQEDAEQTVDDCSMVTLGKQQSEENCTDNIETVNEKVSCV

T1 sequence (P28222 whole entry): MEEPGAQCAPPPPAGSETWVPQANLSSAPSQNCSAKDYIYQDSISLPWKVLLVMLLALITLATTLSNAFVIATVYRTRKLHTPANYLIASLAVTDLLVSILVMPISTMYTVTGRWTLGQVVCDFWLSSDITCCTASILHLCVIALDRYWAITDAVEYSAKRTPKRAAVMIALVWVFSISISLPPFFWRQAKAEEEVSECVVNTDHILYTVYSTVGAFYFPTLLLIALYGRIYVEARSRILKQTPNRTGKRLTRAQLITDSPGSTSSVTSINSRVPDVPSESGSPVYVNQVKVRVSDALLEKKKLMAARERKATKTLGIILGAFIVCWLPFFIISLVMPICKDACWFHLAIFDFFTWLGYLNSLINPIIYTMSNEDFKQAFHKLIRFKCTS
T2 sequence (P28221 whole entry): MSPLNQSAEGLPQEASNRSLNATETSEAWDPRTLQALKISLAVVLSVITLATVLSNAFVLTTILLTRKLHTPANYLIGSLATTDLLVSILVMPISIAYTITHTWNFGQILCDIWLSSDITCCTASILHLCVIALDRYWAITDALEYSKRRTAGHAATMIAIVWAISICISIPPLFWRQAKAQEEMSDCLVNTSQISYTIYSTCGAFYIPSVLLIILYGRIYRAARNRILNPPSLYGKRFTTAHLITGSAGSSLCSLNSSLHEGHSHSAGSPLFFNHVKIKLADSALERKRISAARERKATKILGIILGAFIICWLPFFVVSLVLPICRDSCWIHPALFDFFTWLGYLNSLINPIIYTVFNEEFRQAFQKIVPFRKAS

Compound | IC50 [1] [nM] | IC50 [2] [nM] | EC50 [3] [nM] | also measured
c1ccc(COC[C@@H]2CCN(CCCc3c[nH]c4ccc(-n5cnnc5)cc34)C2)cc1 | 33 | 2.1 |  | 
C=CCNC[C@@H]1CCN(CCc2c[nH]c3ccc(-n4cnnc4)cc23)C1 | 325 | 17 |  | 
C[C@@H](NC[C@@H]1CCN(CCc2c[nH]c3ccc(-n4cnnc4)cc23)C1)c1ccccc1 | 74 | 0.72 | 2.1 | 
c1ccc(CNC[C@@H]2CCN(CCc3c[nH]c4ccc(-n5cnnc5)cc34)C2)nc1 | 48 | 3.6 |  | 
CC(=O)Nc1ccc(CNC[C@@H]2CCN(CCc3c[nH]c4ccc(-n5cnnc5)cc34)C2)cc1 | 165 | 12 | 10 | 
c1cncc(CNC[C@@H]2CCN(CCc3c[nH]c4ccc(-n5cnnc5)cc34)C2)c1 | 62 | 3.8 |  | 
O[C@@H]1CCN(CCc2c[nH]c3ccc(-n4cnnc4)cc23)C1 | 93 | 9 | 7.8 | 
c1ccc(COC[C@@H]2CCN(CCc3c[nH]c4ccc(-n5cnnc5)cc34)C2)cc1 | 85 |  |  | 
CN(Cc1ccccc1)C[C@@H]1CCN(CCCc2c[nH]c3ccc(-n4cnnc4)cc23)C1 | 59 | 4.2 |  | 
c1cc(CNC[C@@H]2CCN(CCc3c[nH]c4ccc(-n5cnnc5)cc34)C2)ccn1 | 110 | 8.5 | 9.5 | 
c1ccc(NC[C@@H]2CCN(CCc3c[nH]c4ccc(-n5cnnc5)cc34)C2)cc1 | 87 | 9.1 |  | 
CN(Cc1ccccc1)C[C@@H]1CCN(CCc2c[nH]c3ccc(Cn4cncn4)cc23)C1 | 575 | 7.7 | 11 | Plasma concentration (Rattus norvegicus [4]): 39 ng/mL and 114 ng/mL
c1cc(CNC[C@@H]2CCN(CCc3c[nH]c4ccc(-n5cnnc5)cc34)C2)co1 | 12 | 0.45 | 1.3 | 
c1cc2[nH]cc(CCN3CCCC3)c2cc1-n1cnnc1 | 28 | 3.1 | 2.3 | 
c1ccc(CNC[C@@H]2CCN(CCc3c[nH]c4ccc(-n5cnnc5)cc34)C2)cc1 |  |  | 0.8 | IC50 [5]: 5.4 nM; Plasma concentration (Rattus norvegicus [4]): < 5 ng/mL
C[C@H](NC[C@@H]1CCN(CCc2c[nH]c3ccc(-n4cnnc4)cc23)C1)c1ccccc1 | 41 | 0.45 | 0.63 | 
CN(Cc1ccccc1)C[C@@H]1CCN(CCc2c[nH]c3ccc(-n4cnnc4)cc23)C1 | 32 |  | 1.5 | 
c1cc2[nH]cc(CCN3CCC3)c2cc1-n1cnnc1 | 4.4 | 1.1 |  | 
c1ccc(CNC[C@@H]2CCN(CCc3c[nH]c4ccc(Cn5cncn5)cc34)C2)cc1 | 260 | 3.2 | 4.9 | Plasma concentration (Rattus norvegicus [4]): < 25 ng/mL and 55 ng/mL

Compound | IC50 [1] [nM] | IC50 [2] [nM] | EC50 [3] [nM] | also measured
O=C1N[C@@H](Cc2ccc3[nH]cc(CCN4CC[C@@H](CNCc5ccccc5)C4)c3c2)CO1 | 49 | 0.35 | 1.7 | IC50 [5]: 17 nM; IC50 [6]: 49 nM; IC50 [7]: 0.35 nM; Plasma concentration (Rattus norvegicus [8]): < 2 ng/mL and 4 ng/mL; IC50 [9]: 3000 nM
C[C@H](NC[C@@H]1CCN(CCc2c[nH]c3ccc(Cn4cncn4)cc23)C1)c1ccccc1 | 305 | 2.5 | 3 | 
CNS(=O)(=O)Cc1ccc2[nH]cc(CCN3CC[C@@H](CNCc4ccccc4)C3)c2c1 | 62 | 1.1 | 3.5 | IC50 [5]: 41 nM; IC50 [6]: 62 nM; IC50 [7]: 1.1 nM; IC50 [9]: 5800 nM
c1coc(CNC[C@@H]2CCN(CCc3c[nH]c4ccc(-n5cnnc5)cc34)C2)c1 | 20 | 1.5 | 2.8 | 
c1ccc(CNC[C@H]2CCN(CCc3c[nH]c4ccc(-n5cnnc5)cc34)C2)cc1 | 47 |  |  | 
c1ccc(CO[C@H]2CCN(CCc3c[nH]c4ccc(-n5cnnc5)cc34)C2)cc1 | 275 | 20 | 31 | 
c1ccc(COC[C@H]2CCCN2CCc2c[nH]c3ccc(-n4cnnc4)cc23)cc1 | 575 | 95 |  | 
CN(C)CCc1c[nH]c2ccc(-n3cnnc3)cc12 | 1.3 |  | 0.4 | 
C[C@H](NC[C@@H]1CCN(CCc2c[nH]c3ccc(C[C@H]4COC(=O)N4)cc23)C1)c1ccccc1 | 49 | 0.3 | 0.5 | IC50 [5]: 8.7 nM; IC50 [6]: 50 nM; IC50 [7]: 0.3 nM; IC50 [9]: 2200 nM
CN(Cc1ccccc1)C[C@@H]1CCN(CCc2c[nH]c3ccc(C[C@H]4COC(=O)N4C)cc23)C1 | 69 | 1.7 | 3.2 | 
CN(Cc1ccccc1)[C@@H]1CCN(CCc2c[nH]c3ccc(-n4cnnc4)cc23)C1 |  | 37 |  | 
CC(=O)N(Cc1ccccc1)C[C@@H]1CCN(CCc2c[nH]c3ccc(-n4cnnc4)cc23)C1 | 11 | 1.1 |  | 
c1ccc(CCNC[C@@H]2CCN(CCc3c[nH]c4ccc(-n5cnnc5)cc34)C2)cc1 | 125 | 2.6 | 6.2 | 
CN(Cc1ccccc1)C[C@@H]1CCCN1CCc1c[nH]c2ccc(-n3cnnc3)cc12 | 15 | 0.8 | 3 | 
C[C@@H](c1ccccc1)N(C)C[C@@H]1CCN(CCc2c[nH]c3ccc(Cn4cncn4)cc23)C1 | 87 | 0.7 | 4.5 | 
c1ccc(COC[C@@H]2CCCN2CCc2c[nH]c3ccc(-n4cnnc4)cc23)cc1 | 2.7 | 0.81 |  | 
CC(C)(NC[C@@H]1CCN(CCc2c[nH]c3ccc(-n4cnnc4)cc23)C1)c1ccccc1 | 39 | 1 | 0.3 | 
OC[C@@H]1CCN(CCc2c[nH]c3ccc(-n4cnnc4)cc23)C1 | 93 | 26 |  | 
